Test results taken from ChEMBL document CHEMBL5335845, “Discovery of GLPG2737, a Potent Type 2 Corrector of CFTR for the Treatment of Cystic Fibrosis in Combination with a Potentiator and a Type 1 Co-corrector” (J Med Chem, 2024).
pIC50: −log10 of the molar value. ≈ marks a conversion by molar mass, not a printed value. Each block holds one compound with its values, some of them ahead of it.

How the values were obtained:
[1] = Clearance in Sprague-Dawley rat at 1 mg/kg, iv measured after 24 hrs by LC-MS/MS analysis; format: ADME, organism-based; conditions: in vivo
[2] = Metabolic stability in rat hepatocyte assessed as unbound intrinsic clearance at 1 uM incubated for 180 mins by LC-MS/MS analysis; format: ADME, cell-based; conditions: hepatocytes, 3 h
[3] = Metabolic stability in human hepatocyte assessed as unbound intrinsic clearance at 1 uM incubated for 180 mins by LC-MS/MS analysis; format: ADME, cell-based; conditions: hepatocytes, 3 h
[4] = Metabolic stability in dog hepatocyte assessed as unbound intrinsic clearance at 1 uM incubated for 180 mins by LC-MS/MS analysis; format: ADME, cell-based, Canis lupus familiaris; conditions: hepatocytes, 3 h
[5] = Plasma clearance in Sprague-Dawley rat at 5 mg/kg, po or 0.1 mg/kg, iv measured upto 24 hrs by LC-MS/MS analysis; format: ADME, organism-based; conditions: in vivo
Procedure, shortened: (§1)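 Male Sprague–Dawley rats (6–8 weeks), iv tail-vein bolus 0.1 mg/kg in PEG200/water 60/40, or oral gavage 5 mg/kg suspension in 0.5% MC after ≥12 h fast; plasma (Li-heparin) sampled to 24 h, n = 3 per route, LC-MS/MS; noncompartmental analysis.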

[6] = Metabolic stability in rat liver microsomes assessed as unbound intrinsic clearance at 1 uM incubated for 30 mins by LC-MS/MS analysis; format: ADME, Microsome; conditions: 0.5 h
[7] = Metabolic stability in human liver microsomes assessed as unbound intrinsic clearance at 1 uM incubated for 30 mins by LC-MS/MS analysis; format: ADME, Microsome; conditions: 0.5 h
Cytochrome P450 3A4 [8] = biological target: T1, Cytochrome P450 3A4 (Homo sapiens, UniProt P08684); test: Induction of CYP3A4 in human hepatocytes assessed as mRNA at 10 uM after 72 hrs by qPCR analysis relative to rifampicin; format: ADME, cell-based, Hepatocyte
Procedure, shortened: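 Single-donor cryopreserved human hepatocytes, 0.1 × 10^6 cells/well, exposed to 10 μM compound (0.1% DMSO) in triplicate for 72 h with daily renewal; RNA RT-qPCR for CYP3A4 vs endogenous control, 2^-ΔΔCT relative to vehicle, expressed as % of 10 μM rifampicin.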

[9] = Plasma protein binding in rat at 5 uM measured after 4 hrs under shaking by LC-MS/MS analysis; format: ADME, cell-free; conditions: read-out: PPB (converted)
Procedure, shortened: (§2)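 Equilibrium dialysis of compound 5 μM (0.5% DMSO) in plasma against PBS pH 7.4, 4 h at 37 °C with shaking; matrix-matched samples, acetonitrile precipitation, LC-MS/MS; % bound from plasma and buffer peak areas.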

[10] = Plasma protein binding in human at 5 uM measured after 4 hrs under shaking by LC-MS/MS analysis; format: ADME, cell-free; conditions: read-out: PPB (converted); procedure, shortened: as §2
[11] = Unbound clearance in Sprague-Dawley rat at 5 mg/kg, po or 0.1 mg/kg, iv measured upto 24 hrs by LC-MS/MS analysis; format: ADME, organism-based; conditions: in vivo; procedure, shortened: as §1
[12] = Unbound clearance in Beagle dog at 5 mg/kg, po measured upto 24 hrs by LC-MS/MS analysis; format: ADME, organism-based, Canis lupus familiaris; conditions: in vivo
Procedure, shortened: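 Male Beagle dogs (n = 3), iv 10 min […], then after 3-day washout oral gavage 5 or 1 mg/kg in PEG400/0.5% MC or 0.5% MC after ≥12 h fast; jugular or cephalic blood (Li-heparin) to 24 h, plasma by LC-MS/MS.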

[13] = Half life in Sprague-Dawley rat at 0.1 mg/kg, iv measured upto 24 hrs by LC-MS/MS analysis; format: ADME, organism-based; conditions: in vivo; procedure, shortened: as §1
[14] = Half life in Beagle dog at 0.1 mg/kg, iv measured upto 24 hrs by LC-MS/MS analysis; format: ADME, organism-based, Canis lupus familiaris; conditions: in vivo
[15] = Volume of distribution at steady state in Sprague-Dawley rat at 5 mg/kg, po or 0.1 mg/kg, iv measured upto 24 hrs by LC-MS/MS analysis; format: ADME, organism-based; conditions: in vivo; procedure, shortened: as §1
[16] = Volume of distribution at steady state in Beagle dog at 5 mg/kg, po or 0.1 mg/kg, iv measured upto 24 hrs by LC-MS/MS analysis; format: ADME, organism-based, Canis lupus familiaris; conditions: in vivo
[17] = Plasma protein binding in dog at 5 uM measured after 4 hrs under shaking by LC-MS/MS analysis; format: ADME, cell-free, Canis lupus familiaris; conditions: read-out: PPB (converted); procedure, shortened: as §2
[18] = Apparent permeability from apical to basolateral side in MDCKII-MDR1 cells at 10 uM measured after 1 hr by LC-MS/MS analysis; format: ADME, cell-based, Canis lupus familiaris; conditions: dog, MDCK-MDR1
[19] = Intestinal permeability across apical to basolateral side in human Caco-2 cells at 10 uM measured after 1 hr by LC-MS/MS analysis; format: ADME, cell-based; conditions: read-out: permeability
[20] = Thermodynamic solubility of the compound in fasted simulated gastric fluid measured after 24 hrs by LC-MS/MS analysis; format: physicochemical; conditions: read-out: Therm_solubility
Procedure, shortened: (§3)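 Solid compound at 1 mg/mL in fasted simulated gastric fluid or pH 7.4 buffer, stirred 24 h at room temperature, centrifuged and filtered, diluted and quantified by LC-MS/MS against standard curve.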

[21] = Thermodynamic solubility of the compound at pH 7.4 measured after 24 hrs by LC-MS/MS analysis; format: physicochemical; conditions: buffer, read-out: Therm_solubility; procedure, shortened: as §3
Cytochrome P450 3A4 [22] = biological target: T1, Cytochrome P450 3A4; test: Inhibition of CYP3A4 in human liver microsomes using midazolam as substrate in presence of NADPH by LC/MS/MS analysis; format: ADME, Microsome
Cytochrome P450 3A4 [23] = biological target: T1, Cytochrome P450 3A4; test: Inhibition of CYP3A4 in human liver microsomes using testosterone as substrate in presence of NADPH by LC/MS/MS analysis; format: ADME, Microsome
Sigma receptor = Sigma receptor (Homo sapiens, UniProt Q99720+Q5BJF2); test: Inhibition of human Sigma receptor; format: protein assay
Procedure, shortened: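 Radioligand binding panel: displacement of cognate radioligand from human H1 or Sigma receptor, IC50 determined.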

[24] = Genotoxicity in Salmonella typhimurium by Ames test; format: toxicity; conditions: salmonella enterica subsp. enterica serovar typhimurium
[25] = biological target: Voltage-gated inwardly rectifying potassium channel KCNH2 (Homo sapiens, UniProt Q12809); test: Inhibition of human ERG by manual patch clamp test; format: toxicity
[26] = Plasma clearance in Beagle dog iv measured upto 24 hrs by LC-MS/MS analysis

T1 sequence (P08684 whole entry): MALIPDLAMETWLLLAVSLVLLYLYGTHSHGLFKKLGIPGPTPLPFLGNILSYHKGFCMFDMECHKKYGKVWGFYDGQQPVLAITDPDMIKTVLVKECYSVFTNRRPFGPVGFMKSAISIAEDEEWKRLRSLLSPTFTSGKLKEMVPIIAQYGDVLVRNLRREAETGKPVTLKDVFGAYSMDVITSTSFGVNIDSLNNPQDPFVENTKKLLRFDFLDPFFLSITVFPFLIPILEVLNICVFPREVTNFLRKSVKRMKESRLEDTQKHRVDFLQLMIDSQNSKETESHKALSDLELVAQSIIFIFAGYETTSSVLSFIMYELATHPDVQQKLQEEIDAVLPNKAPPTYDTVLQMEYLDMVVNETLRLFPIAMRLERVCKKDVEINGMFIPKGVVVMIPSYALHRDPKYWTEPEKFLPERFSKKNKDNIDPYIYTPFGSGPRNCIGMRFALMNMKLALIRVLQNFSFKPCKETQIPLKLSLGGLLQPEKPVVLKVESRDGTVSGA
Sequence of Voltage-gated inwardly rectifying potassium channel KCNH2 (Q12809 whole entry): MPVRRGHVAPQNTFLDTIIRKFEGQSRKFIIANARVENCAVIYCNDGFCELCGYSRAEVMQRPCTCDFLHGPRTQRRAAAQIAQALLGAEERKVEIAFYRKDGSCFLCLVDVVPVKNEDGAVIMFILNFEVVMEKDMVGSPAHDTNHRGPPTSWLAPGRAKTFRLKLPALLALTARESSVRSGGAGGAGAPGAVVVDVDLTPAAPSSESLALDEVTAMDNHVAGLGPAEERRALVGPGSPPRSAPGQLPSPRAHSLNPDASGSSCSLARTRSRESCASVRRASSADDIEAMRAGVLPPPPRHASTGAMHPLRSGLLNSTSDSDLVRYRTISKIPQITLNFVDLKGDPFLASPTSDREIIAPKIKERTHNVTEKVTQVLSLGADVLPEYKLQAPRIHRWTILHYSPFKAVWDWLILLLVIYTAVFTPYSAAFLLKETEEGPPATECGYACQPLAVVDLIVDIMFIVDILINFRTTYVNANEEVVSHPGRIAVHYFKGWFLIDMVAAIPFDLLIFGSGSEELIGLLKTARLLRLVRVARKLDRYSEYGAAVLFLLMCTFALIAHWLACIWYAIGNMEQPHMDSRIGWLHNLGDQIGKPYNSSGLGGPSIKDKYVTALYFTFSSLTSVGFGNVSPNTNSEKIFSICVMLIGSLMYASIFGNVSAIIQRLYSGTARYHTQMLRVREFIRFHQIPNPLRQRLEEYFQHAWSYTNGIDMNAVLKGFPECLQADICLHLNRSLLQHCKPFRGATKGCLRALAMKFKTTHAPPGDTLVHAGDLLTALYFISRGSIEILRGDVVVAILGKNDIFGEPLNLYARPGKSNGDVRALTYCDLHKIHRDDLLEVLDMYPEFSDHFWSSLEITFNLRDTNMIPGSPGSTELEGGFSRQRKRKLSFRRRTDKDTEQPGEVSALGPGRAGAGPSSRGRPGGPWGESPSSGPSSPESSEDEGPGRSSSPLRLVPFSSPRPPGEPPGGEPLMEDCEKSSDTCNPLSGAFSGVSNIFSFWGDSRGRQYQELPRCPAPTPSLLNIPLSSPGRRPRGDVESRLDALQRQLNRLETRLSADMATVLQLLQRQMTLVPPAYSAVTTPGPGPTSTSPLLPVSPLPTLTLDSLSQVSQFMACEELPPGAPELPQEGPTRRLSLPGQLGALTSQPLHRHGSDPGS

Structure (SMILES): O=C(O)c1cc(-c2ccc(N3CCOCC3)cc2)c2c(C3CCC3)nn(-c3ccccc3)c2n1
CL [1]: 3.3 mL/min/kg

Structure (SMILES): CS(=O)(=O)NC(=O)c1cc(-c2ccc(N3CCC(C#N)CC3)nc2)c2c(C3CCC3)nn(-c3ccccc3)c2n1
CL [1]: 0.41 mL/min/kg

Structure (SMILES): COc1ccc(-c2cc(C(=O)O)nc3c2c(C)nn3-c2ccccc2)cc1
CL free [6]: 180 mL/min/kg | CL free [7]: 173 mL/min/kg | CL free [2]: 305 mL/min/kg

Structure (SMILES): Cc1nn(-c2ccccc2)c2nc(C(=O)O)cc(-c3ccc(N4CCOCC4)cc3)c12
CL free [6]: < 43.3 mL/min/kg | CL free [7]: < 28.3 mL/min/kg | CL free [2]: 67 mL/min/kg | CL free [3]: < 45.7 mL/min/kg

Structure (SMILES): COC1CCN(c2cc(C(=O)NS(=O)(=O)N(C)C)nc3c2c(C2CCC2)nn3-c2ccc(F)cc2)CC1
CL free [2]: 66.2 mL/min/kg | CL free [3]: < 12.8 mL/min/kg | fraction unbound at 4 h, 5 µM [9]: 0.016 | fraction unbound at 4 h, 5 µM [10]: 0.02 | CL free [4]: < 24.8 mL/min/kg | Activity (Cytochrome P450 3A4 [8]): 4% | CL [5]: 5.33 mL/min/kg | CL free [11]: 333 mL/min/kg | CL free [12]: 178 mL/min/kg | half-life [13]: 3.45 h | half-life [14]: 5.4 h | Vdss [15]: 1.38 L/kg | Vdss [16]: 1.37 L/kg | fraction unbound at 4 h, 5 µM [17]: 0.025 | Papp A→B at 1 h, 10 µM [18]: 5.45 ×10⁻⁶ cm/s | Papp A→B at 1 h, 10 µM [19]: 24.5 ×10⁻⁶ cm/s | solubility thermodynamic at 24 h [20]: 10.9 µg/mL (≈ 20.5 µM) | solubility thermodynamic at 24 h [21]: 9.9 µg/mL (≈ 18.7 µM) | pIC50 (Cytochrome P450 3A4 [22]): < 4.00 | pIC50 (Cytochrome P450 3A4 [23]): < 4.00 | IC50 (Sigma receptor): 0.36 µM | Activity [24]: Non-Toxic | inhibition (INH) [25]: Not Active | clearance [26]: 3.5 mL/min/kg

The remaining lines, values ahead:

CL free [2]: 49 mL/min/kg | CL free [3]: < 11 mL/min/kg | CL free [4]: 31.7 mL/min/kg | CL [5]: 3.17 mL/min/kg
Structure (SMILES): CN(C)S(=O)(=O)NC(=O)c1cc(N2CCC(N3CCOCC3)CC2)c2c(C3CCC3)nn(-c3ccc(F)cc3)c2n1

CL free [6]: 182 mL/min/kg | CL free [7]: < 59.8 mL/min/kg | CL free [2]: 263 mL/min/kg
Structure (SMILES): COc1ccc(-c2cc(C(=O)O)nc3c2c(C)nn3-c2ccc(C)cc2)cc1

CL free [2]: < 11.5 mL/min/kg | Activity (Cytochrome P450 3A4 [8]): 9%
Structure (SMILES): CS(=O)(=O)NC(=O)c1cc(N2CCC(N3CCOCC3)CC2)c2c(C3CCC3)nn(-c3ccc(F)cc3)c2n1
